Assay outcomes deposited in PubChem BioAssay by several laboratories.
APP transl inh: inhibitors of APP translation via 5'UTR reporter, primary screen, APP 5'UTR luciferase, SH-SY5Y cells | SH-SY5Y APP 5'UTR-luciferase reporter, luminescence | 0.82% of 190,000 active | inhibition, % at 2 µM;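 active = inhibition above a set limit, derived from the sample mean plus 3 SD, cut at about 45% in these data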
MT stabilize HCS: microtubule stabilizers in HeLa cells, primary screen, imaging, high-content imaging | HeLa tubulin immunostaining HCS, 24 h; share of cells brighter than vehicle mean+2SD | % tubulin-high responders, % at 10 µM | 0.83% of 200,000 active;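 active = plate Z-score above 3 for both tubulin-high and condensed-nucleus cell shares, with cell loss under 80%, at 10 µM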;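 note: anti alpha tubulin signal scored within the nucleus-defined area of each cell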
BaF3 tox: parental Ba/F3 cell viability inhibition, counter-screen for JAK2V617F inhibitor project, murine pro-B, CellTiter-Glo luminescence | 1.1% of 220,000 active | inhibition, % at 5.6 µM | CellTiter-Glo ATP luminescence;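 active = inhibition above a per-campaign cutoff, the mean inhibition of all tested compounds plus 3 SD, cut at about 27% in these data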;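 note: 0% = DMSO wells and 100% = JAK Inhibitor I control wells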
Ba/F3 V617F tox: reduced viability of JAK2V617F-dependent Ba/F3 cells, primary screen, JAK2V617F inhibitor project, cell-based, Ba/F3 EpoR-JAK2V617F, luminescence | ATP luminescence | inhibition, % at 5.6 µM | 1.1% of 220,000 active;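 active = inhibition above the campaign mean plus 3 SD over all tested compounds, cut at about 24% in these data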;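 note: cytokine-independent growth of Ba/F3 cells driven by EpoR plus mutant JAK2; 0% = DMSO-treated cells and 100% = JAK inhibitor I control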
bCat nuc transl: modulators of beta-catenin nuclear translocation, primary screen, imaging, HeLa cells, immunofluorescence, high-content | nuclear translocation activity, % at 5 µM | 0.3% of 190,000 active;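 active = nuclear translocation activity above 50% at 5 µM, with a well cell count of 50 or more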;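 note: per-cell ratio of nuclear to cytoplasmic median beta-catenin stain intensity; plate controls were DMSO negative control for no effect and GSK-3 inhibitor IX positive control for full effect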
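Test system: human HeLa cells, native beta-catenin. Compound dosing: 5 µM primary single dose, 0.1% DMSO, 0.02–20 µM confirmation series. Incubation: compound exposure 24 h at 37°C. Detection: beta-catenin immunostaining with DAPI counterstain, 20x imaging, 6 fields/well. Read-out basis: Nuclear/cytoplasmic beta-catenin signal ratio, % activation.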
IEC-6 tox: cytotoxicity in IEC-6 intestinal epithelial cells, primary screen, cytotoxicity control for KLF5 inhibitor project, cell-based, luminescence; IEC-6 cytotoxicity, luminescence viability; inhibition, % at 5 µM; 0.78% of 290,000 active; AID 1825, 2009; in the data active = inhibition above about 22%;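 note: 0% = plate median of test compound wells and 100% = cytotoxic reference compound wells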
BaF3 parental 2: parental Ba/F3 cell viability inhibition, counter-screen for JAK2V617F inhibitor project, murine pro-B, CellTiter-Glo luminescence; shares compounds with Ba/F3 V617F tox; cells kept alive by added IL-3; inhibition, % at 5.6 µM; 31% of 580 active; AID 1520, 2009;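 active = cell growth inhibition above the hit limit set in the earlier mutant JAK2 cell screen, cut at about 27% in these data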;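 note: plate controls were DMSO-treated cells for no effect and JAK Inhibitor I control wells for full effect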
JAK2V617F conf: viability loss in Ba/F3 EpoR-JAK2V617F cells, confirmation, JAK2V617F inhibitor project, cell-based, luminescence, triplicate | 66% of 580 active | inhibition, % at 5.6 µM | CellTiter-Glo luminescence | shares compounds with Ba/F3 V617F tox;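 active = mean inhibition above the hit cutoff derived in the earlier primary screen, cut at about 25% in these data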;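 note: 0% = DMSO-treated cells and 100% = JAK inhibitor I control wells; higher means lower luminescence from reduced cell ATP and viability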
Numbers without * were called inactive; · = not tested or not shown. An excerpt weighted towards active compounds, which were near 2.2% of everything screened.

SMILES | APP transl inh | MT stabilize HCS | BaF3 tox | Ba/F3 V617F tox | bCat nuc transl | IEC-6 tox | BaF3 parental 2 | JAK2V617F conf
CCOc1ccc(NC(=S)NNC(=O)CC(C)O)cc1 (centres undefined) | 5 | 3 | 1 | 26* | 0 | 0 | -2 | -5
COc1ccc(NC(=O)Cn2cnc3sc(C)c(S(=O)(=O)N4CCOCC4)c3c2=O)cc1Cl | · | · | · | · | · | -1 | · | ·
O=C(NCc1ccc2c(c1)OCO2)C(=O)NCC1OCCN1S(=O)(=O)c1ccccc1 (centres undefined) | · | · | · | · | · | -3 | · | ·
C(=N\Nc1nc2ccccc2[nH]1)/c1ccccc1 | -128 | · | 11 | 0 | 0 | 15 | · | ·
Cc1ccc2c(CC(=O)NCc3ccco3)coc2c1C | 14 | 41* | 14 | 35* | 114* | 15 | 25 | 21
Cc1cccnc1Nc1nc(-c2ccc(O)c(O)c2)cs1 | -39 | 3 | 25 | 81* | · | 14 | 25 | 93*
O=C(c1csc2ccccc12)N1CCCCCC1 | -6 | 2 | 27 | 28* | -4 | -6 | 26 | 36*
CCc1ccc(/C=N\n2cnnc2)cc1 | · | · | -1 | -6 | 1 | 7 | · | ·
Cc1ccc(C)c(S(=O)(=O)Nc2ccc3scnc3c2)c1 | 5 | 25 | 20 | 35* | · | 17 | 16 | 33*
O=C(CSc1ccc2ccccc2c1Br)Nc1cccc(S(=O)(=O)NC2=NCCCCC2)c1 | 0 | 2 | 1 | 33* | 0 | 15 | 3 | 75*
O=C1CN(C(=O)C2CCC(=O)N(CCc3ccc(Cl)cc3)C2)CCN1 (centres undefined) | · | · | · | · | · | -2 | · | ·
Cn1c(NC(=O)C[n+]2cc(-c3ccc(Cl)cc3)n3c2CCC3)cc(=O)n(C)c1=O | 0 | 2 | 7 | 1 | -1 | 3 | · | ·
CCCn1c(CN(C)Cc2ccccc2)nc2c1c(=O)n(C)c(=O)n2C | -7 | 2 | 15 | 35* | -2 | -2 | 21 | 58*
O=C(Cn1ncn2c(cc3sccc32)c1=O)NC1CCCC1 | · | · | · | · | · | 0 | · | ·
Cc1cc(C(F)(F)F)nc(CCNC(=O)C2CCC(=O)N(Cc3cccc(F)c3)C2)n1 (centres undefined) | · | · | · | · | · | -2 | · | ·
Cc1cc(OCC(=O)Nc2sc3c(c2C#N)CC(C)(C)NC3(C)C)c(C(C)C)cc1Cl | · | · | · | · | · | 8 | · | ·
CCc1ccccc1NC(=S)N1CCN(c2cccc(OC)c2)CC1 | · | · | · | · | · | 4 | · | ·
CCOc1ccc(N2CC(O)(c3cccs3)[N+]3=C2CCCC3)cc1 (centres undefined) | -10 | 4 | 25 | 23* | -2 | 8 | 31* | 46*
C=CCN=c1scc(C)n1/N=C/c1ccc(O)c(O)c1 | -8 | 4 | 25 | 62* | 3 | 11 | 37* | 86*
CCC/C(O)=C1\C(=O)CC(c2ccccc2)CC1=NCCc1c(C)[nH]c2ccccc12 (centres undefined) | 18 | 3 | 5 | 3 | 2 | 2 | · | ·
COc1ccc(-c2ccc(SC)nn2)cc1 | -114 | 3 | 25 | 24* | -1 | 20 | 32* | 30*
CCCCC(=O)Nc1cnc(NC(=O)c2cccs2)cc1C | · | · | · | · | · | 5 | · | ·
COc1ccc([N+](=O)[O-])c(S(=O)(=O)c2ccccc2)n1 | · | · | -6 | 93* | 0 | 15 | 34* | 85*
CCOc1ncccc1C(=O)N1CCN(S(=O)(=O)c2ccccc2)CC1 | -30 | 2 | 11 | 8 | -4 | -6 | · | ·
O=C(O)CC(NC(=O)Nc1ccccc1)c1ccc(OC2CCCC2)cc1 (centres undefined) | 2 | 3 | 4 | 33* | 0 | 3 | -4 | -6
SMILES | APP transl inh | MT stabilize HCS | BaF3 tox | Ba/F3 V617F tox | bCat nuc transl | IEC-6 tox | BaF3 parental 2 | JAK2V617F conf
COc1cccc(CN(C)C(=O)c2[nH]c(C)c(C(C)=O)c2C)c1OC | · | · | · | · | · | 6 | · | ·
COc1cc(/C=N/N=C(N)N)ccc1OCc1ccc(Cl)cc1 | -180 | 67* | 25 | 35* | 2 | 22* | 35* | 45*
CCOc1ccc2nc(NCCCO)[nH]c2c1 | -11 | 2 | 3 | 3 | -1 | 5 | · | ·
Cc1ccc(N(CC(=O)Nc2cc(Cl)ccc2Oc2ccccc2)S(C)(=O)=O)cc1C | 0 | 2 | 2 | 26* | · | 8 | -4 | 3
C=CCOc1nc2c(c(=O)n(C)c(=O)n2C)n1Cc1ccc(Cl)cc1 | -21 | 2 | 14 | 24* | -2 | 2 | 62* | 53*
CC(=O)c1ccc2cccc3c2c1N=CN3C | 1 | 1 | 11 | 50* | 5 | -8 | -3 | 8
CCCCOn1c(C)c(C(=O)OCC)c2c3nonc3ccc21 | -18 | 1 | 1 | -1 | · | 2 | · | ·
CC(C)c1cc(C(=O)N2CCCC(CCC(=O)N3CCN(c4ccccn4)CC3)C2)no1 (centres undefined) | · | · | 2 | 32* | 0 | 6 | -4 | 1
COc1ccc(-c2n[nH]c(C)c2-c2cscn2)c(O)c1 | · | · | 0 | -7 | -1 | -2 | · | ·
C=C(c1ccccc1O)n1ccnc1 | · | · | · | · | · | 1 | · | ·
Cc1ccc2cc(CCNC(=O)CC(C)C)c(=O)[nH]c2c1 | -16 | 4 | 8 | 69* | -3 | 7 | -3 | -2
O=C1CC(c2cc(Br)ccc2F)c2cc3c(cc2N1)CCC3 (centres undefined) | 41 | 13 | 4 | -4 | 38 | -6 | · | ·
CCOc1ccc(NC(=O)CSC(N)=O)cc1 | 5 | 6 | 4 | 74* | -1 | -9 | -6 | 12
COc1ccc(OCC(O)Cn2c(=N)n(CCN3CCCCC3)c3ccccc32)cc1 (centres undefined) | 15 | 4 | 14 | 34* | -3 | 1 | 0 | 20
O=C(CNCc1cccs1)Nc1ccc(OC(F)(F)F)cc1 | · | · | · | · | · | -8 | · | ·
Cc1ccccc1-c1nn(-c2ccc(F)cc2F)cc1CNCCCN(C)C | -3 | 3 | 10 | 26* | -2 | 4 | 3 | 21
CCOc1cc(CNS(=O)(=O)c2ccc3c(c2)CC(=O)N3C)cc(OCC)c1OCC | · | · | · | · | · | 5 | · | ·
